Results of several laboratories.
CSF1R: Macrophage colony-stimulating factor 1 receptor (CSF1R, Homo sapiens, UniProt P07333)
CSF1R autoinhibited: Macrophage colony-stimulating factor 1 receptor, autoinhibited (CSF1R, Homo sapiens, UniProt P07333)

CCN1CCN(Cc2ccc(C(=O)Nc3ccc(C)c(Oc4ccc5c(c4)CC(=O)N5)c3)cc2C(F)(F)F)CC1 — remaining binding (CSF1R; binding; competition with immobilised ligand; 1 µM): 2%
C[C@@H](c1ccc(-n2cnc3c(N)ncnc32)cc1)N1CCc2nn(C)c(Cc3ccccc3)c2C1=O — remaining binding (CSF1R; binding; competition with immobilised ligand; 0.1 µM): 100%
COc1ccnn2ncc(-c3ccnc(N(C)C)n3)c12 — remaining binding (CSF1R; binding; 1 µM): 100%
O=C(Nc1c[nH]nc1C(=O)NC1CCNCC1)c1cc(F)cc(F)c1 — remaining binding (CSF1R autoinhibited; binding; competition with immobilised ligand; 1 µM): 90%
COc1cnc(Nc2cccc(S(N)(=O)=O)c2)nc1N1CCN(c2ccccc2)CC1 — remaining binding (CSF1R; binding; competition with immobilised ligand; 1 µM): 100%
CN(C)c1nccc(-c2cnn3ncccc23)n1 — remaining binding (CSF1R; binding; 1 µM): 100%
O=C(c1ccc(Nc2ncc(Cl)c(-c3ccc(Cl)s3)n2)cc1)N1CCC(N2CCCC2)CC1 — remaining binding (CSF1R; binding; competition with immobilised ligand; 1 µM): 5.1%
CN(C)c1ncc(F)c(-c2cnn3ncccc23)n1 — remaining binding (CSF1R autoinhibited; binding; 1 µM): 69%
O=C(c1ccc(Nc2ncc(Cl)c(-c3cc4ccccc4s3)n2)cc1)N1CCC(N2CCCC2)CC1 — remaining binding (CSF1R; binding; competition with immobilised ligand; 1 µM): 24%
Cc1nc(NC(=O)N2CCC[C@H]2C(N)=O)sc1-c1ccnc(C(C)(C)C(F)(F)F)c1 — remaining binding (CSF1R autoinhibited; binding; competition with immobilised ligand; 10 µM): 98%
CC(=O)Nc1c(C(C)=O)c(=O)n(C)c2nc(-c3ccc(Cl)cc3Cl)c(-c3ccc(Cl)cc3)cc12 — remaining binding (CSF1R; cell-free assay; competition with immobilised ligand; 1 µM): 100%
c1cncc(-c2cccc(Nc3nccc(NC4CCCCC4)n3)c2)c1 — remaining binding (CSF1R; binding; competition with immobilised ligand; 10 µM): 0.15%
Nc1ncc2c(n1)-c1c([nH]c3ccc(C#CC4CC4)cc13)CCCC2 — remaining binding (CSF1R autoinhibited; binding; competition with immobilised ligand; 1 µM): 85%
CC(=O)C1=C(C)N(c2cccc(C(F)(F)F)c2)C(=O)N[C@@H]1c1ccc(C#N)nc1 — remaining binding (CSF1R autoinhibited; cell-free assay; competition with immobilised ligand; 1 µM): 100%
F[C@@H]1CCN(c2nccc(-c3cnn4ncccc34)n2)C1 — remaining binding (CSF1R autoinhibited; binding; 1 µM): 81%
CCC(=O)N[C@H]1CC[C@@H](C(=O)N(C)c2ccc(-c3nc4ccccc4o3)cc2)C1 — remaining binding (CSF1R autoinhibited; cell-free assay; competition with immobilised ligand; 1 µM): 56%
O=C(c1ccc(Nc2nccc(-c3cc4ccccc4s3)n2)cc1)N1CCC(N2CCCC2)CC1 — remaining binding (CSF1R; binding; competition with immobilised ligand; 1 µM): 42%
CC1CCCN1c1nccc(-c2cnn3ncccc23)n1 (centres unmarked) — remaining binding (CSF1R; binding; 1 µM): 100%
C[C@@H]1CN(c2ccc3ncc(-c4ccc5[nH]nc(C6CC6)c5c4)n3n2)C[C@H](C)O1 — remaining binding (CSF1R; binding; competition with immobilised ligand; 0.5 µM): 100%
O=C(Nc1ccc(Oc2ccc(F)cc2)cc1)N1CCc2ncccc2[C@H]1c1ccc(F)cc1 — remaining binding (CSF1R autoinhibited; cell-free assay; competition with immobilised ligand; 1 µM): 95%
O=C(NCCCN1CCOCC1)c1ccc(Nc2nccc(-c3cc4ccccc4s3)n2)cc1 — remaining binding (CSF1R autoinhibited; binding; competition with immobilised ligand; 1 µM): 83%
O=C(NCC1CCOCC1)c1n[nH]cc1NC(=O)c1c(F)cccc1F — remaining binding (CSF1R autoinhibited; binding; competition with immobilised ligand; 1 µM): 62%
N#Cc1ccccc1CSc1nnc2c(n1)[nH]c1ccccc12 — remaining binding (CSF1R; binding; competition with immobilised ligand; 10 µM): 100%
COc1cnc(Nc2cccc(S(N)(=O)=O)c2)nc1N1CCN(c2ccccc2)C(=O)C1 — remaining binding (CSF1R autoinhibited; binding; competition with immobilised ligand; 1 µM): 87%
COc1ccc2c(O[C@@H]3C[C@H]4C(=O)N[C@]5(C(=O)O)CC5/C=C\CCCCC[C@H](NC(=O)OC5CCCC5)C(=O)N4C3)cc(-c3csc(NC(=O)C(C)C)n3)nc2c1C (some centres unmarked) — remaining binding (CSF1R; cell-free assay; competition with immobilised ligand; 1 µM): 71%
O=C(NCCCN1CCOCC1)c1ccc(Nc2ncc(Cl)c(-c3ccc(Cl)s3)n2)cc1 — remaining binding (CSF1R; binding; competition with immobilised ligand; 1 µM): 15%
N[C@H]1CCN(c2nccc(-c3cnn4ncccc34)n2)C1 — remaining binding (CSF1R autoinhibited; binding; 1 µM): 100%
CNC(=O)[C@@H]1CC[C@@H](n2c(-c3ccc4cnccc4c3)nc3ccc(C(=O)NCc4cccc(C(N)=O)c4)cc32)C1 — remaining binding (CSF1R autoinhibited; binding; competition with immobilised ligand; 1 µM): 80%
COc1ncc2cc3ccccc3nc2c1C#N — remaining binding (CSF1R; cell-free assay; competition with immobilised ligand; 5 µM): 96%
CNC(=O)Nc1ccc2c(c1)[C@@]1(CC2)OC(=O)N(CC(=O)N(Cc2ccc(F)cc2)[C@@H](C)C(F)(F)F)C1=O — remaining binding (CSF1R autoinhibited; cell-free assay; competition with immobilised ligand; 1 µM): 100%
Cc1cnc(Nc2ccc(C(=O)N3CCC(N4CCCC4)CC3)cc2)nc1-c1cc2ccccc2s1 — remaining binding (CSF1R autoinhibited; binding; competition with immobilised ligand; 1 µM): 45%
CS(=O)(=O)N1CCCC(NC(=O)[C@H](CCC2CCCCC2)NC(=O)c2ccc(CNc3ncnc4c3nnn4-c3ccccc3)cc2)C1 (some centres unmarked) — remaining binding (CSF1R autoinhibited; cell-free assay; competition with immobilised ligand; 0.1 µM): 100%
C=CC(=O)N1CCC(C(=O)NCC(=O)N2CCN(c3nc(-c4cnc(N)nc4C(F)F)nc(N4CCOCC4)n3)CC2)CC1 — remaining binding (CSF1R autoinhibited; binding; competition with immobilised ligand; 1 µM): 20%
O=C(O)[C@H]1[C@H](Cn2nnc3ccccc3c2=O)CC[C@@H]1C(=O)c1ccc(OCCC2CCOCC2)cc1 — remaining binding (CSF1R autoinhibited; cell-free assay; competition with immobilised ligand; 1 µM): 100%
C[C@H]1CCN(c2nccc(-c3cnn4ncccc34)n2)C1 — remaining binding (CSF1R autoinhibited; binding; 1 µM): 75%
